Data from ChEMBL document CHEMBL4400583, “Camporidines A and B: Antimetastatic and Anti-inflammatory Polyketide Alkaloids from a Gut Bacterium of Camponotus kiusiuensis” (J Nat Prod, 2019).
≈ marks a conversion by molar mass, not a printed value. Calls of active or inactive are those of the source. The calls are words filed in the database; no cut-off is given here.

Columns and labels:
Homo sapiens = organism: Homo sapiens; assay: Antiproliferative activity against human SNU538 cells after 72 hrs by SRB assay; type: functional, cell-based
MDA-MB-231 [1] = assay: Antimigratory activity against human MDA-MB-231 cells at 40 uM after 48 hrs by wound healing assay relative to control; type: functional
How it was run: (§1)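 Wound healing (scratch) assay on MDA-MB-231 human breast cancer cells, compound at 20 and 40 μM, sunitinib as positive control. Migration was expressed relative to untreated control as mean ± SD (n = 3), with significance versus control.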

RAW264.7 [2] = assay: Cytotoxicity against LPS-induced mouse RAW264.7 cells assessed as reduction in cell viability up to 80 uM by MTT assay; type: cell-based
How it was run: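 Viability of mouse macrophages after co-exposure to LPS and compound, measured by MTT assay. This was run alongside the LPS-induced NO suppression assay to check for cytotoxicity.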

MDA-MB-231 [3] = assay: Antiproliferative activity against human MDA-MB-231 cells after 72 hrs by SRB assay; type: functional, cell-based
Klebsiella pneumoniae = assay: Antibacterial activity against Klebsiella pneumoniae; type: functional
Escherichia coli = assay: Antibacterial activity against Escherichia coli; type: functional
RAW264.7 [4] = assay: Antiinflammatory activity in mouse RAW264.7 cells assessed as inhibition of LPS-induced nitric oxide production preincubated for 1 hr followed by LPS addition and measured on next day by Griess reagent based assay; type: functional, cell-based
How it was run: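 Mouse macrophages treated with compound, then stimulated with LPS to induce nitric oxide production (iNOS assay). NO suppression was read against LPS-only cells and expressed as IC50. 2-Amino-5,6-dihydro-6-methyl-4H-1,3-thiazine (AMT) was the positive control.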

Enterococcus faecium = assay: Antibacterial activity against Enterococcus faecium; type: functional
Candida albicans = assay: Antifungal activity against Candida albicans; type: functional
Staphylococcus aureus = assay: Antibacterial activity against Staphylococcus aureus; type: functional
A549 = assay: Antiproliferative activity against human A549 cells after 72 hrs by SRB assay; type: functional, cell-based
MDA-MB-231 [5] = assay: Antimigratory activity against human MDA-MB-231 cells at 20 uM after 48 hrs by wound healing assay relative to control; type: functional; how it was run: as §1
HCT-116 = assay: Antiproliferative activity against human HCT116 cells after 72 hrs by SRB assay; type: functional, cell-based
Aspergillus fumigatus = assay: Antifungal activity against Aspergillus fumigatus; type: functional
Enterococcus faecalis = assay: Antibacterial activity against Enterococcus faecalis; type: functional
[6] = system: Trichophyton mentagrophytes; assay: Antifungal activity against Trichophyton mentagrophytes; type: functional
MDA-MB-231 [7] = assay: Antiinvasive activity against human MDA-MB-231 cells at 40 uM after 48 hrs by crystal violet staining based microscopic method relative to control; type: functional
How it was run: (§2)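 Cell invasion assay with MDA-MB-231 human breast cancer cells exposed to 20 or 40 μM compound, sunitinib as positive control. Invasion decrease is relative to untreated control, given as mean ± SD of n = 3, with significance versus control.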

MCF-10A = assay: Antiproliferative activity against human MCF10A cells after 72 hrs by SRB assay; type: cell-based
Trichophyton rubrum = assay: Antifungal activity against Trichophyton rubrum; type: functional
MDA-MB-231 [8] = assay: Antiinvasive activity against human MDA-MB-231 cells at 20 uM after 48 hrs by crystal violet staining based microscopic method relative to control; type: functional; how it was run: as §2
SK-HEP1 = assay: Antiproliferative activity against human SKHEP1 cells after 72 hrs by SRB assay; type: functional, cell-based
Salmonella enterica = assay: Antibacterial activity against Salmonella enterica; type: functional
MDA-MB-231 [9] = assay: Antimigratory activity against human MDA-MB-231 cells after 48 hrs by wound healing assay; type: functional, cell-based; how it was run: as §1

SMILES | Activity (Homo sapiens) | Activity (MDA-MB-231 [1]) | Activity (RAW264.7 [2]) | Activity (MDA-MB-231 [3]) | MIC (Klebsiella pneumoniae) [µM] | MIC (Escherichia coli) [µM] | IC50 (RAW264.7 [4]) [µM] | MIC (Enterococcus faecium) [µM] | MIC (Candida albicans) [µM] | MIC (Staphylococcus aureus) [µM] | Activity (A549) | Activity (MDA-MB-231 [5]) | Activity (HCT-116) | MIC (Aspergillus fumigatus) [µM] | MIC (Enterococcus faecalis) [µM] | MIC [6] [µM] | Activity (MDA-MB-231 [7]) | Activity (MCF-10A) | MIC (Trichophyton rubrum) [µM] | Activity (MDA-MB-231 [8]) | further results
CCCCCC[C@H]1CN(O)[C@H]2C=C/C(=C\C=C\C(=O)O)[C@]23O[C@H]13 | inactive | inactive | Non-Toxic | inactive | 64 (≈ 20.4 µg/mL) | 64 (≈ 20.4 µg/mL) | 83 | 64 (≈ 20.4 µg/mL) | > 128 | 64 (≈ 20.4 µg/mL) | inactive | inactive | inactive | > 128 | 64 (≈ 20.4 µg/mL) | > 128 | inactive | Non-Toxic | > 128 | inactive | Activity (SK-HEP1): inactive; MIC (Salmonella enterica): 64 µM (≈ 20.4 µg/mL)
CCCCCC[C@H]1CN[C@H]2C=C/C(=C\C=C\C(=O)O)[C@]23O[C@H]13 | inactive | 73% | Non-Toxic | inactive | 64 (≈ 19.4 µg/mL) | 64 (≈ 19.4 µg/mL) | 16.9 | 64 (≈ 19.4 µg/mL) | > 128 | 64 (≈ 19.4 µg/mL) | inactive | 50% | inactive | > 128 | 64 (≈ 19.4 µg/mL) | > 128 | 36% | Non-Toxic | > 128 | 20% | Activity (MDA-MB-231 [9]): Dose-dependent effect; Activity (SK-HEP1): inactive; MIC (Salmonella enterica): 64 µM (≈ 19.4 µg/mL)
